≈ marks a conversion by molar mass, not a printed value. Calls of active or inactive are those of the source. The rule behind the calls is not given here. Where only a bound is given, the exact number is not on record here.

Experimental findings from ChEMBL document CHEMBL4665664, “Discovery of Orally Active Hydroxyethylamine Based SPPL2a Inhibitors” (ACS Med Chem Lett, 2019) are described below.

The target in one data set is Gamma-secretase. Briefly: Inhibition of gamma-secretase (unknown origin) expressed in HEK293 cells cotransfected with Notch1-VP16-GAL4 fusion and Gal4 luciferase reporter plasmid incubated for 24 hrs by luciferase reporter gene assay luminescence assay. The data set is classed as cell-based, Homo sapiens.
Another data set has as its system Mus musculus. Briefly: In vivo inhibition of SPPL2a in mouse assessed as increase in CD74/p8 NTF accumulation in splenocytes lysates at 100 mg/kg, po administered as single dose and measured after 4 hrs post-dosing by western blot analysis. Conditions: Lysate. (Immunoblotting shows a protein as a band on a membrane.)
Data set [1] can be described thus: Equilibrium solubility of the compound in DMSO solution at pH 6.8 by saturation shake flask method. It is filed as physicochemical. Put shortly:
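Equilibrium solubility by saturation shake-flask at pH 6.8, starting from DMSO solution.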

Data set [2] in a line: Lipophilicity, logD of the compound in octanol-buffer at pH 7.4 by shake-flask equilibrium based LC/MS/MS analysis. The data set is classed as physicochemical. The gist of the method: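 log D determined at pH 7.4 by rapid-throughput octanol/buffer 96-well shake-flask equilibration, with LC/MS/MS quantification.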
In data set [3] the target is T1, Signal peptide peptidase-like 2A (Homo sapiens, UniProt Q8TCT8).
T1 sequence (Q8TCT8 whole entry): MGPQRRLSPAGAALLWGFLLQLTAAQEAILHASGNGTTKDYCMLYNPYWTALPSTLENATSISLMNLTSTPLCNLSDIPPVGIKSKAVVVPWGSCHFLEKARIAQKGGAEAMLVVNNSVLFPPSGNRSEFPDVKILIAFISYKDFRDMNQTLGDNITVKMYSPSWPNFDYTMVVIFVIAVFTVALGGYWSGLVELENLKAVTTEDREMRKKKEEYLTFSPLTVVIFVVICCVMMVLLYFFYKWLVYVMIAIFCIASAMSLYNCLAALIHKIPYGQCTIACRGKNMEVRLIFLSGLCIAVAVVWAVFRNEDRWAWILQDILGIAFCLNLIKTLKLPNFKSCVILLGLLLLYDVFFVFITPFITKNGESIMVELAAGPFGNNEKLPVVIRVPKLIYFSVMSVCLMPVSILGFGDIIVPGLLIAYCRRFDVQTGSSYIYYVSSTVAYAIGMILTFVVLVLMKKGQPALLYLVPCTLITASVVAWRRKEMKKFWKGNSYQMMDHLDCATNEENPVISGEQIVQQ
Briefly: Inhibition of human SPPL2a expressed in HEK293 cells cotransfected with Gal4 luciferase reporter plasmid and VP16-TNFalpha(1-76)-NTF incubated for 24 hrs by luciferase reporter gene assay based luminescence assay. The data set is classed as cell-based. On the technique in general: Reporter assays use an easily measured gene product as a stand-in for the process of interest.

Another data set concerns the target T2, Beta-secretase 2 (Homo sapiens, UniProt Q9Y5Z0).
T2 sequence (Q9Y5Z0 whole entry): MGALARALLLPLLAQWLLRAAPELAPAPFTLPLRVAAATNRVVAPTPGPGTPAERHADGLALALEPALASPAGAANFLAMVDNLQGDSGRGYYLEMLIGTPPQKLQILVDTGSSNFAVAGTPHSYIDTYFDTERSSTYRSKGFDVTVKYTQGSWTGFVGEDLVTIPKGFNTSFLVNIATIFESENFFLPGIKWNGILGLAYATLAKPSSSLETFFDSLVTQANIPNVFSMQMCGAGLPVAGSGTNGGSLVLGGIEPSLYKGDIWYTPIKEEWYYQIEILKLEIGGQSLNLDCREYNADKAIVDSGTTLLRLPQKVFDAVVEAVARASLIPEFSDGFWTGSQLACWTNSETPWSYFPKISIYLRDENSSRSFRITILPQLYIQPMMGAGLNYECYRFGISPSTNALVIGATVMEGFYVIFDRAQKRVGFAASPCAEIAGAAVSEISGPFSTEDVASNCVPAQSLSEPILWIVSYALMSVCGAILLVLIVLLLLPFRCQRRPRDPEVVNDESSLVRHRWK
Briefly: Inhibition of human BACE2 (63 to 466 residues) expressed in baculovirus infected insect cells using Ac-C(PT14)EVNLDAEWK-NH2 as substrate preincubated for 1 hr followed by substrate addition and measured after 1 hr by fluorescence based assay.

A further data set addresses T3, Renin (Homo sapiens, UniProt P00797).
T3 sequence (P00797 whole entry): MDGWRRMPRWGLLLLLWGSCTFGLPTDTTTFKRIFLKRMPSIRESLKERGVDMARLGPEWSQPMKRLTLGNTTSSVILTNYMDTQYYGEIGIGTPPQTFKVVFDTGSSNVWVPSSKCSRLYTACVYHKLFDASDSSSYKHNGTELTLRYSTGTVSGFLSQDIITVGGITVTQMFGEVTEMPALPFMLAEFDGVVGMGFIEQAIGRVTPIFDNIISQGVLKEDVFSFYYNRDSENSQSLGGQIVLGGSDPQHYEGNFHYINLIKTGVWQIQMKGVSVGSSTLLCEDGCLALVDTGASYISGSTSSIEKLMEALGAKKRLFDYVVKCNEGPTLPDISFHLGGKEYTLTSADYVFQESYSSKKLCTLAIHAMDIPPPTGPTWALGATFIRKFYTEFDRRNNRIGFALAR
Briefly: Inhibition of human renin (67 to 406 residues) expressed in CHO cells using KHPWHLVIHT-C(PT14)-K as substrate preincubated for 1 hr followed by substrate addition and measured after 1 hr by fluorescence based assay.

The target in a further data set is T4, Cathepsin E (Homo sapiens, UniProt P14091).
T4 sequence (P14091 whole entry): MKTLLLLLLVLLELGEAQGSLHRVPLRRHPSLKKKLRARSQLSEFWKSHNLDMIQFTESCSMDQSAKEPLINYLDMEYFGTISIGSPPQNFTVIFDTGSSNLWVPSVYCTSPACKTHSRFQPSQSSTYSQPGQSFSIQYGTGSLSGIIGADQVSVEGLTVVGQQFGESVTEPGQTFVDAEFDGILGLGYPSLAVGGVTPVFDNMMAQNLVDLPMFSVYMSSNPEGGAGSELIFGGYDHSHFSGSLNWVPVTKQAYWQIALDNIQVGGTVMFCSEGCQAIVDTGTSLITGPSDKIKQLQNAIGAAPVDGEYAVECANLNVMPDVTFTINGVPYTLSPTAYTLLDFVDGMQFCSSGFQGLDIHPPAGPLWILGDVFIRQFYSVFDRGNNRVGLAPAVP
Description: Inhibition of human cathepsin E isoform 1 (19 to 401 residues) expressed in Escherichia coli using R-C(PT14)KPILFFRLGWR-OH as substrate preincubated for 1 hr followed by substrate addition and measured after 1 hr by fluorescence based assay.

For the next data set, the target named is Beta-secretase 1 (Homo sapiens, UniProt P56817). Description: Inhibition of human BACE1 (46 to 435 residues) expressed in baculovirus infected insect cells using Ac-C(PT14)EVNLDAEWK-NH2 as substrate preincubated for 1 hr followed by substrate addition and measured after 1 hr by fluorescence based assay.
Chain of Beta-secretase 1 (P56817 whole entry, the tested form may be a part): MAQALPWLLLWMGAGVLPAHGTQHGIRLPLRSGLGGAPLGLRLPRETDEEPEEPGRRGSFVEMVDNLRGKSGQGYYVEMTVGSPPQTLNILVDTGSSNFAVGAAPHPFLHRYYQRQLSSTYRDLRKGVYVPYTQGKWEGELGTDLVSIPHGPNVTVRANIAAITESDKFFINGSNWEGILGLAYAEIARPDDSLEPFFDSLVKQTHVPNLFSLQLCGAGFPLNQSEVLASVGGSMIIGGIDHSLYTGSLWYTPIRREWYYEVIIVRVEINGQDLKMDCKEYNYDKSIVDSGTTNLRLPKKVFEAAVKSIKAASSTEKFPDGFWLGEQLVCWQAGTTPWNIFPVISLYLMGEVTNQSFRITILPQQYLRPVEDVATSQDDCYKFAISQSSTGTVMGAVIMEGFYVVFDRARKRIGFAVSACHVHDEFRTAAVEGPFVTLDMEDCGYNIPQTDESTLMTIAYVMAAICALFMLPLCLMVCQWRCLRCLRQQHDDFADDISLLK
A further data set addresses Cathepsin D (Homo sapiens, UniProt P07339). Description: Inhibition of human cathepsin D (1 to 412 residues) expressed in baculovirus infected insect cells using R-C(PT14)-KPILFFRLGWR-OH as substrate preincubated for 1 hr followed by substrate addition and measured after 1 hr by fluorescence based assay.

Chain of Cathepsin D (P07339 65-162 limits assumed): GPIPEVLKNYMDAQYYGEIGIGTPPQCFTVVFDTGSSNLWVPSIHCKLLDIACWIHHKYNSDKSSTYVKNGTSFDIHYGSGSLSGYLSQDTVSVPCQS
Chain of Cathepsin D (P07339 169-412 limits assumed): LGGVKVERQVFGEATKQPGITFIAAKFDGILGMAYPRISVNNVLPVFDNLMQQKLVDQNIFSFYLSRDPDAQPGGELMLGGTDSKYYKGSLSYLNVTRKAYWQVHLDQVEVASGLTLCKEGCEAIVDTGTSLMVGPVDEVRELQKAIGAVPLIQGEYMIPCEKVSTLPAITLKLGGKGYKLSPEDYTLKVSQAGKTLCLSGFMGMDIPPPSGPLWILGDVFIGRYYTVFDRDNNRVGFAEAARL

On to `N[C@@H](c1ccccc1)[C@@H](O)CN(C1COC1)S(=O)(=O)c1ccc(Cl)c(Cl)c1`, for which the IC50 at Gamma-secretase is > 10 µM.
On the same count and under the same terms, to `CC1(C)CCC(C)(C)c2cc(S(=O)(=O)N(C[C@H](O)[C@@H](N)c3ccccc3)C3CCC3)ccc21` belongs 1.8 µM.
The same measure, in the same setting: in the case of `N[C@@H](c1ccccc1)[C@@H](O)CN(Cc1ccccc1)S(=O)(=O)c1ccc(Cl)c(Cl)c1` it was 3.4 µM; in that of `CC(C)ON(C[C@H](O)[C@@H](N)c1ccccc1)S(=O)(=O)c1ccc(Cl)c(Cl)c1`, 5.9 µM; in that of `CC1(N(C[C@H](O)[C@@H](N)c2ccccc2)S(=O)(=O)c2ccc(Cl)c(Cl)c2)CCC1`, 6.4 µM.
On the same count and under the same terms, in the case of `N[C@@H](c1ccccc1)[C@@H](O)CN(C1CCC1)S(=O)(=O)c1ccc(Cl)c(Cl)c1` it was 5.1 µM; in that of `CC(C)(C)c1cccc(S(=O)(=O)N(C[C@H](O)[C@@H](N)c2ccccc2)C2CCC2)c1`, 3.7 µM.
On to `C[C@H](NC(=O)[C@@H](O)c1cc(F)cc(F)c1)C(=O)N[C@@H]1C(=O)N(C)c2ccccc2-c2ccccc21`, for which the inhibition result in the data set on Mus musculus was “Active”.
At Gamma-secretase, `N[C@@H](c1ccccc1)[C@@H](O)CN(C1CCCCCC1)S(=O)(=O)c1ccc(Cl)c(Cl)c1` returned an IC50 of 2.1 µM.
For the molecule `N[C@@H](c1ccccc1)[C@@H](O)CN(C1CCC1)S(=O)(=O)c1ccc2scnc2c1`, on Gamma-secretase, the IC50 was > 10 µM.
Regarding `CC(C)CN(C[C@H](O)[C@H](Cc1ccccc1)NC(=O)OCc1ccccc1)S(=O)(=O)c1ccc(Cl)c(Cl)c1`, the solubility in [1] was < 2 µg/mL. The logD in data set [2] was > 4.6. This molecule also returned an IC50 in data set [3] of 4.3 µM.
As to `CC(C)(O)CN(C[C@H](O)[C@@H](N)c1ccccc1)S(=O)(=O)c1ccc(Cl)c(Cl)c1`, the IC50 on Gamma-secretase was > 10 µM.
The same measure, in the same setting: to `CC(C)(C)c1ccc(S(=O)(=O)N(C[C@H](O)[C@@H](N)c2ccccc2)C2CCC2)cc1` belongs 3.7 µM.
As for `CC(C)CN(C[C@H](O)[C@@H](N)Cc1ccccc1)S(=O)(=O)c1ccc(Cl)c(Cl)c1`, the solubility in data set [1] is < 2 µg/mL. This molecule had a logD in [2] of 3.1. Moreover, the IC50 in [3] is 0.86 µM.
In the case of `CC(C)CN(C[C@H](O)[C@@H](N)c1ccccc1)S(=O)(=O)c1ccc(Cl)c(Cl)c1`, the IC50 is 4.8 µM at Gamma-secretase; > 100 µM against Beta-secretase 2; > 100 µM against Renin; > 100 µM against Cathepsin E; > 100 µM against Beta-secretase 1; > 100 µM against Cathepsin D. In data set [1], this molecule had a solubility of 34 µg/mL (≈ 78.8 µM).

As usually defined, the IC50 is the midpoint of a concentration-inhibition curve. The low end stands for greater potency, the high end for weaker potency. As usually defined, the solubility is the dissolved amount per volume that the medium holds. A high value points to a readily soluble substance. Broadly, the logD is the decadic logarithm of the distribution of all forms, ionised or not, between an organic phase and buffer at a given pH. Low readings indicate a more hydrophilic compound, high ones a more lipophilic compound.
